Experimental findings from ChEMBL document CHEMBL3244146, “Pyranenamines: a new series of antiallergic compounds” (1979) are described below.

Assay [1] can be described thus: Antiallergic activity in passively sensitized rhesus monkey lungs assessed as inhibition of antigen-induced histamine release at 1 x 10^-4 M by fluorometric analysis relative to control. The assay is classed as functional, Macaca mulatta, Lung. The essentials:
(§1)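 Passively sensitized fragmented lung from a young adult male rhesus monkey, challenged with IgE-antihuman IgE; histamine release measured fluorometrically and SRS-A estimated by guinea pig ileum bioassay; inhibition relative to control; replicates given as number of separate lung preparations.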

Assay [2] deals with Rattus norvegicus. Put plainly: Antiallergic activity in iv dosed rat assessed as inhibition of egg albumin-induced passive cutaneous anaphylaxis treated for 30 secs followed by egg albumin-challenge measured after 30 mins. The assay is classed as functional. The conditions noted are these: 0.5 h, read-out: ID50 (the source's name).
Assay [3] is described as follows: Antiallergic activity in passively sensitized rhesus monkey lungs assessed as inhibition of antigen-induced histamine release at 1 x 10^-5 M by fluorometric analysis relative to control. The assay is classed as functional, Macaca mulatta, Lung. Put shortly: as §1
Assay [4] is described as follows: Antiallergic activity in passively sensitized rhesus monkey lungs assessed as inhibition of antigen-induced slow reacting substance of anaphylaxis release at 1 x 10^-4 M relative to control. The format is functional, Macaca mulatta, Lung. The essentials: as §1
For assay [5], the system named is Rattus norvegicus. Put plainly: Antiallergic activity in rat assessed as inhibition of egg albumin-induced passive cutaneous anaphylaxis at 25 mg/kg, po treated for 15 mins followed by egg albumin-challenge measured after 30 mins relative to control. The format is functional. Put shortly:
(§2)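 Oral PCA in rats: intradermal antiserum at four back sites (dose giving ~12×12 mm wheal), compound po 48 h later, 15 min before iv challenge with 0.5 mL saline containing 5 mg Evans blue plus 5 mg egg albumin; skin bluing read 30 min after challenge on two axes per wheal; six rats per dose versus ≥6 vehicle controls; percent inhibition from mean wheal size, one-sided t test.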

The nature of assay [6]: Antiallergic activity in passively sensitized rhesus monkey lungs assessed as inhibition of antigen-induced slow reacting substance of anaphylaxis release at 1 x 10^-5 M relative to control. The format is functional, Macaca mulatta, Lung. Put shortly: as §1
Assay [7] has as its system Rattus norvegicus. Put plainly: Antiallergic activity in rat assessed as inhibition of egg albumin-induced passive cutaneous anaphylaxis at 50 mg/kg, po treated for 15 mins followed by egg albumin-challenge measured after 30 mins relative to control. The assay is classed as functional. Put shortly:
as §2

Assay [8] relates to Rattus norvegicus. In words: Antiallergic activity in po dosed rat assessed as inhibition of egg albumin-induced passive cutaneous anaphylaxis treated for 15 mins followed by egg albumin-challenge measured after 30 mins. The format is functional. The conditions noted are these: read-out: ID50 (the source's name). Put shortly:
as §2

In assay [9] the test system is Rattus norvegicus. In words: Antiallergic activity in rat assessed as inhibition of egg albumin-induced passive cutaneous anaphylaxis at 10 mg/kg, iv treated for 30 secs followed by egg albumin-challenge measured after 30 mins relative to control. The conditions noted are these: 0.5 h. The format is functional.
Assay [10] has as its system Rattus norvegicus. In words: Antiallergic activity in rat assessed as inhibition of egg albumin-induced passive cutaneous anaphylaxis at 5 mg/kg, iv treated for 30 secs followed by egg albumin-challenge measured after 30 mins relative to control. The assay is classed as functional. The conditions noted are these: 0.5 h.
In assay [11] the test system is Lung. In words: Antiallergic activity in passively sensitized albino rat lungs assessed as inhibition of antigen-induced histamine release at 2.7 x 10^-4 M by fluorometric analysis relative to control. The assay is classed as functional. The essentials: (§3)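 Fragmented lung from adult male Charles River albino rats, passively sensitized, then antigen-challenged with compound present; released histamine measured fluorometrically; inhibition reported relative to control, with replicate count given as number of separate lung preparations.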

A short description of assay [12]: Antiallergic activity in passively sensitized rhesus monkey lungs assessed as inhibition of antigen-induced histamine release at 5.3 x 10^-5 M by fluorometric analysis relative to control. The assay is classed as functional, Macaca mulatta, Lung. Put shortly: as §1
Assay [13] can be described thus: Antiallergic activity in passively sensitized rhesus monkey lungs assessed as inhibition of antigen-induced histamine release at 1.3 x 10^-3 M by fluorometric analysis relative to control. The assay is classed as functional, Macaca mulatta, Lung. Put shortly: as §1
Assay [14] has as its system Lung. In words: Antiallergic activity in passively sensitized albino rat lungs assessed as inhibition of antigen-induced histamine release at 1.3 x 10^-3 M by fluorometric analysis relative to control. The assay is classed as functional. Put shortly: as §3
Assay [15] in a line: Antiallergic activity in passively sensitized rhesus monkey lungs assessed as inhibition of antigen-induced histamine release at 2.7 x 10^-4 M by fluorometric analysis relative to control. The format is functional, Macaca mulatta, Lung. Put shortly: as §1
A short description of assay [16]: Antiallergic activity in passively sensitized rhesus monkey lungs assessed as inhibition of antigen-induced slow reacting substance of anaphylaxis release at 1.3 x 10^-3 M relative to control. The format is functional, Macaca mulatta, Lung. The essentials:
as §1

Assay [17] is described as follows: Antiallergic activity in passively sensitized rhesus monkey lungs assessed as inhibition of antigen-induced slow reacting substance of anaphylaxis release at 2.7 x 10^-4 M relative to control. The assay is classed as functional, Macaca mulatta, Lung. The essentials:
as §1

Assay [18] has as its system Lung. In words: Antiallergic activity in passively sensitized albino rat lungs assessed as inhibition of antigen-induced histamine release at 5.3 x 10^-5 M by fluorometric analysis relative to control. The format is functional. The essentials:
as §3

The nature of assay [19]: Antiallergic activity in passively sensitized rhesus monkey lungs assessed as inhibition of antigen-induced slow reacting substance of anaphylaxis release at 5.3 x 10^-5 M relative to control. The format is functional, Macaca mulatta, Lung. Put shortly: as §1

Usually inhibition in vivo stands for the relative decrease from the control value, in per cent. For `CC(=O)Nc1cc(O)cc(N/C(C)=C2\C(=O)OC(=O)C(C(C)=O)=C2O)c1`, the “inhibition (INH)” value is on record as 57% in assay [1], 17% in assay [3], 22% in [4] and 6% in assay [6]. In the assay with Rattus norvegicus [2], the ED50 amounted to 0.02 mg/kg. For the same compound, the inhibition in vivo at 25 mg/kg with Rattus norvegicus [5] was determined as 2%.

Take `CC(=O)Nc1cc(N)cc(N/C(C)=C2\C(=O)OC(=O)C(C(C)=O)=C2O)c1`: the “inhibition (INH)” value in assay [1] is given as 17%; in [4], 8%. For the same compound, in the assay on Rattus norvegicus [2], the ED50 is 0.1 mg/kg. Also, the inhibition in vivo at 25 mg/kg in the assay on Rattus norvegicus [5] turned out to be 11%.

In the case of `CCC(=O)Nc1cc(NC(=O)CC)cc(N/C(C)=C2\C(=O)OC(=O)C(C(C)=O)=C2O)c1`, the inhibition in vivo at 50 mg/kg with Rattus norvegicus [7] turned out to be 14%. The ED50 with Rattus norvegicus [2] was 0.003 mg/kg.

`CCOC(=O)C(=O)Nc1cc(NC(=O)C(=O)OCC)cc(N/C(C)=C2\C(=O)OC(=O)C(C(C)=O)=C2O)c1`: the ED50 was determined as 0.03 mg/kg with Rattus norvegicus [2] and 6.5 mg/kg in the assay with Rattus norvegicus [8].

For the compound `CC(=O)C1=C(O)/C(=C(\C)Nc2cc(NC(=O)C(=O)O)cc(NC(=O)C(=O)O)c2)C(=O)OC1=O`, the figures for the ED50 with Rattus norvegicus [2] and with Rattus norvegicus [8] were 0.05 mg/kg and 19 mg/kg, respectively.

With `CC(=O)C1=C(O)/C(=C(\C)Nc2cc(NS(C)(=O)=O)cc(NS(C)(=O)=O)c2)C(=O)OC1=O`, the inhibition in vivo at 50 mg/kg in the assay on Rattus norvegicus [7] was 9%. In addition, in the assay on Rattus norvegicus [2], the ED50 is 0.3 mg/kg.

In the case of `CC(=O)C1=C(O)/C(=C(\C)Nc2c(Cl)cccc2Cl)C(=O)OC1=O`, the inhibition in vivo at 10 mg/kg with Rattus norvegicus [9] is 3%.

Regarding `CC(=O)C1=C(O)/C(=C(\C)Nc2cc(O)ccc2N)C(=O)OC1=O`, the inhibition in vivo at 5 mg/kg in the assay with Rattus norvegicus [10] is 47%.

Take `COc1ccc(N(C)/C(C)=C2\C(=O)OC(=O)C(C(C)=O)=C2O)cc1`: the inhibition in vivo at 5 mg/kg in the assay on Rattus norvegicus [10] stood at 37%.

`CC(=O)C1=C(O)/C(=C(\C)N(C)c2ccc(O)cc2)C(=O)OC1=O`: the inhibition in vivo at 5 mg/kg in the assay on Rattus norvegicus [10] is 42%.

As to `CC(=O)C1=C(O)/C(=C(\C)N)C(=O)OC1=O`, in the assay with Rattus norvegicus [10], the inhibition in vivo at 5 mg/kg worked out at 17%.

On to `CCC(=O)c1c(O)oc(=O)c(C(=O)CC)c1O`, for which, in the assay with Rattus norvegicus [9], the inhibition in vivo at 10 mg/kg was determined as 39%.

As to `CCCC(=O)c1c(O)oc(=O)c(C(=O)CCC)c1O`, the inhibition in vivo at 10 mg/kg in the assay on Rattus norvegicus [9] came to 3%.

`CCCCC(=O)c1c(O)oc(=O)c(C(=O)CCCC)c1O`: the inhibition in vivo at 10 mg/kg in the assay on Rattus norvegicus [9] is 69%.

For the compound `CC(C)CC(=O)c1c(O)oc(=O)c(C(=O)CC(C)C)c1O`, the inhibition in vivo at 10 mg/kg in the assay on Rattus norvegicus [9] was found to be 23%.

Consider `CCCCCCC(=O)c1c(O)oc(=O)c(C(=O)CCCCCC)c1O`, for which, in the assay with Rattus norvegicus [9], the inhibition in vivo at 10 mg/kg came to 27%.

`O=C([O-])c1cc(=O)c2c(OCC(O)COc3cccc4oc(C(=O)[O-])cc(=O)c34)cccc2o1.[Na+].[Na+]` [CROMOLYN SODIUM]: the “inhibition (INH)” value came to 47% in the assay on Lung [11]; 11% in [12]; 54% in assay [13]; 56% with Lung [14]; 37% in assay [15]; 27% in assay [16]. Moreover, the entries for the “inhibition (INH)” value (in assay [17]; with Lung [18]; in [19]) were 36%, 32% and 24%, respectively. The ED50 in the assay on Rattus norvegicus [2] was 0.9 mg/kg.
